Calls of active or inactive are those of the source. The calls are words filed in the database; no cut-off is given here.

Series [1] is described as follows: Drug level in sodium phosphate buffer treated with 10 uM PTU after 60 mins by LC-MS/MS analysis in presence of human MPO/H2O2/Cl-. The series is classed as physicochemical. Particulars: 1 h.
Series [2] in a line: Retention time of the compound in sodium phosphate buffer at 10 uM after 60 mins by LC-MS/MS analysis in presence of H2O2. The series is classed as physicochemical. Particulars: 1 h.
The nature of series [3]: Retention time of the compound by LC-MS/MS analysis in presence of human MPO/H2O2/Cl-/excess GSH. The series is classed as physicochemical.
Series [4] addresses T1, Thyroid peroxidase (Homo sapiens) (UniProt P07202).
T1 sequence (whole entry): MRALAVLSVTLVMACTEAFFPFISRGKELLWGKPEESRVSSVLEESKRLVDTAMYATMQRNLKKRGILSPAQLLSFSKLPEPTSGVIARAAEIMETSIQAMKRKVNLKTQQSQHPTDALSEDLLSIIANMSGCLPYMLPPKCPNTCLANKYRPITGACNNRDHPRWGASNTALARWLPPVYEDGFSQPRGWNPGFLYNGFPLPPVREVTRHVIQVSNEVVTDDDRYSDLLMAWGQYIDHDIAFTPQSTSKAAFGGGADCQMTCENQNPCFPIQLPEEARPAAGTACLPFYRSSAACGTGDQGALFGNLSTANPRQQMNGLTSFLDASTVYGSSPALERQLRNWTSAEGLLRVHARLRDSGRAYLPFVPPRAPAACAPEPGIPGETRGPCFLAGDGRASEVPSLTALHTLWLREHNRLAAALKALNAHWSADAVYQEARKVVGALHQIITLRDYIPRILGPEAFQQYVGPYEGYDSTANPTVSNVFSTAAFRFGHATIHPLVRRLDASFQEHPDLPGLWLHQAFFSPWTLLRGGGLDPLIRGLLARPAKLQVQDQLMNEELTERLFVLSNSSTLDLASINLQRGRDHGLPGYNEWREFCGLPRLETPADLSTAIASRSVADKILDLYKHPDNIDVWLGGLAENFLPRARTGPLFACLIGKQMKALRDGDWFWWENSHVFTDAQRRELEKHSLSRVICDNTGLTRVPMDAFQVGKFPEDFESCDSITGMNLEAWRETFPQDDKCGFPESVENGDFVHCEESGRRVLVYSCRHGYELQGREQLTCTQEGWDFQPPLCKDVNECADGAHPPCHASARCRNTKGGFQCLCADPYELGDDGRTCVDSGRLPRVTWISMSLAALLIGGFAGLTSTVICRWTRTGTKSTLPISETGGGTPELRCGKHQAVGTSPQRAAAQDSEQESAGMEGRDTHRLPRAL
Kind of series: Inhibition of TPO (unknown origin) using Amplex Red as substrate assessed as formation of resorufin by measuring ratio of Kinact to Ki measured every 20 secs by spectrophotometric analysis. An outline of the steps: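 Amplex Red oxidation to resorufin in 50 mM sodium phosphate pH 7.4, 150 mM NaCl, 1 mM DTPA, 2 μM H2O2, 30 μM Amplex Red, 2% DMSO. Reaction started by adding TPO. Background rate measured with bovine catalase added and subtracted. Fluorescence (ex 530/em 580) read every 20 s at room temperature. kinact/KI taken from initial rates over the first 300 s. Geometric mean of at least two experiments.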

Series [5] in a line: Lipophilicity, log D of the compound at pH 7.4 by shake-flask method. The series is classed as physicochemical. Particulars: buffer.
Series [6] concerns the target T2, Myeloperoxidase (Homo sapiens) (UniProt P05164).
T2 sequence (whole entry): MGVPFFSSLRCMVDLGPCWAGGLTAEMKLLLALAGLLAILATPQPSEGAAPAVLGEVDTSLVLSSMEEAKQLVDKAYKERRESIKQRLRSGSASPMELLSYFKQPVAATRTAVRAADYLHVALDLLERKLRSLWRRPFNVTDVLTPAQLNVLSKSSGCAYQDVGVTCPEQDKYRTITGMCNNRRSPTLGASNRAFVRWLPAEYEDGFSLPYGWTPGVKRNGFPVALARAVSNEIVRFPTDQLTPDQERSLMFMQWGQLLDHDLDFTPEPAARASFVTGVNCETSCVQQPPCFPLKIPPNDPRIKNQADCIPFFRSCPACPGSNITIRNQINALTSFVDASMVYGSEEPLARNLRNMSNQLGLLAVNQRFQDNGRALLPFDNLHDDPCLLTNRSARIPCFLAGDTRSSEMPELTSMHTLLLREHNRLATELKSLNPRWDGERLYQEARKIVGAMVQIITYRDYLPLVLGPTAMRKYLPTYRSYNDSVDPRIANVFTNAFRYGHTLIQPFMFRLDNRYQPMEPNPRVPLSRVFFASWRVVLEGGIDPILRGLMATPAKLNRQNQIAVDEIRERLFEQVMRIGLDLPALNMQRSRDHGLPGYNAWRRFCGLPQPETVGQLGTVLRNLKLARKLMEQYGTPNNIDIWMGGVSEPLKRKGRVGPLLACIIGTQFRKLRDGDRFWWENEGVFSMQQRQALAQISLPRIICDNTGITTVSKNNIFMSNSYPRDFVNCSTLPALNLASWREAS
The series is described as follows: Inhibition of peroxidase activity of MPO isolated from human polynuclear leukocytes using Amplex Red as substrate assessed as formation of resorufin by measuring ratio of Kinact to Ki measured every 20 secs by spectrophotometric analysis. An outline of the steps: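 Enzyme purified from human polynuclear leukocytes. Buffer: 50 mM sodium phosphate pH 7.4, 150 mM NaCl, 1 mM DTPA, 2 μM H2O2, 30 μM Amplex Red, inhibitor or DMSO. Resorufin fluorescence (ex 530/em 580) read every 20 s at room temperature. Progress curves fitted for kobs at each concentration. kinact/KI derived from the kobs versus [I] fit or slope. Geometric mean of at least two experiments.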

Series [7] in a line: Apparent permeability across RRCK cells. The series is classed as ADME, cell-based, Canis lupus familiaris, MDCKII-LE. Particulars: dog, MDCK. In a few lines: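 Passive permeability measured in Ralph−Russ canine kidney (RRCK) cells, a low-transporter line isolated from Madin−Darby canine kidney cells; reported as P_app (10⁻⁶ cm/s).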
The nature of series [8]: Fraction unbound in human plasma by equilibrium dialysis method. The format is ADME, cell-free. In a few lines:
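Fraction unbound in human plasma measured by equilibrium dialysis; mean of three individual determinations.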

The subject of series [9] is Liver microsome. Kind of series: Intrinsic apparent clearance in human liver microsomes. The series is classed as ADME. An outline of the steps: (§1)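 Stability incubations in NADPH-supplemented human liver microsomes or cryopreserved human hepatocytes. Total apparent intrinsic clearance scaled from the in vitro half-life; microsomes reported per mg protein, hepatocytes per 10⁶ cells.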

The test system of series [10] is Hepatocyte. Kind of series: Intrinsic apparent clearance in human hepatocytes assessed per 10^6 cells. The series is classed as ADME, cell-based. An outline of the steps:
as §1

Series [11] is described as follows: Plasma clearance in Wistar rat at 1 mg/kg, iv and 3 or 5 mg/kg, po. The series is classed as ADME, organism-based. In a few lines:
(§2)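 Male CD-1 mice (25−35 g), cannulated Wistar-Han rats (250 g), beagle dogs (12 kg) and cynomolgus monkeys (7 kg), fasted overnight and fed 1.0 or 2.0 h after dosing. iv 1 mg/kg in saline or 12% sulfobutyl ether β-cyclodextrin; po 3 or 5 mg/kg in 0.5% methylcellulose. Parameters calculated from plasma concentration−time data; mean ± SD for n = 3, individual values for n = 2.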

A short description of series [12]: Plasma clearance in Beagle dog at 1 mg/kg, iv and 3 or 5 mg/kg, po. The format is ADME, organism-based, Canis lupus familiaris. An outline of the steps:
as §2

Series [13] can be described thus: Volume of distribution at steady state in Wistar rat at 1 mg/kg, iv and 3 or 5 mg/kg, po. Particulars: in vivo, read-out: Vdss. The format is ADME, organism-based. In a few lines: (§3)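 Male mice, rats, dogs and cynomolgus monkeys, fasted overnight, fed after dosing. Intravenous dose 1 mg/kg in saline or 12% sulfobutyl ether β-cyclodextrin; oral arm 3 or 5 mg/kg in 0.5% methylcellulose. Steady-state volume derived from plasma concentration−time data; mean ± SD for n = 3, individual values for n = 2.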

Series [14] can be described thus: Volume of distribution at steady state in Beagle dog at 1 mg/kg, iv and 3 or 5 mg/kg, po. The format is ADME, organism-based, Canis lupus familiaris. Particulars: in vivo, read-out: Vdss. An outline of the steps: as §3
Series [15] can be described thus: Elimination half life in Wistar rat at 1 mg/kg, iv and 3 or 5 mg/kg, po. The format is ADME, organism-based. Particulars: in vivo, read-out: beta t1/2 (converted). An outline of the steps: as §2
A short description of series [16]: Elimination half life in Beagle dog at 1 mg/kg, iv and 3 or 5 mg/kg, po. The format is ADME, organism-based, Canis lupus familiaris. Particulars: in vivo, read-out: beta t1/2 (converted). In a few lines:
as §2

Series [17] in a line: Tmax in Wistar rat at 3 or 5 mg/kg, po. The format is ADME, organism-based. Particulars: in vivo. In a few lines: (§4)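 Male animals (CD-1 mice 25−35 g, cannulated Wistar-Han rats 250 g, beagle dogs 12 kg, cynomolgus monkeys 7 kg), fasted overnight and fed 1.0 or 2.0 h after dosing, water ad libitum. Oral dose 3 or 5 mg/kg in 0.5% methylcellulose. Parameters calculated from plasma concentration−time data; mean ± SD for n = 3, individual values for n = 2.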

Series [18] in a line: Tmax in Beagle dog at 3 or 5 mg/kg, po. The series is classed as ADME, organism-based, Canis lupus familiaris. Particulars: in vivo. An outline of the steps:
as §4

A short description of series [19]: Oral bioavailability in Wistar rat at 3 or 5 mg/kg. The format is ADME, organism-based. Particulars: in vivo. In a few lines: (§5)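 Male CD-1 mice, Wistar-Han rats, beagle dogs and cynomolgus monkeys, fasted overnight and fed after dosing. Given po at 3 or 5 mg/kg in 0.5% methylcellulose, with an iv reference dose of 1 mg/kg. Bioavailability derived from plasma concentration−time data; mean ± SD (n = 3) or individual values (n = 2).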

The nature of series [20]: Oral bioavailability in Beagle dog at 3 or 5 mg/kg. The series is classed as ADME, organism-based, Canis lupus familiaris. Particulars: in vivo. In a few lines: as §5
The target in series [21] is T2, Myeloperoxidase (Homo sapiens). Kind of series: (§6) Inhibition of peroxidase activity of MPO isolated from human polynuclear leukocytes using Amplex Red as substrate assessed as formation of resorufin measured every 20 secs by spectrophotometric analysis.
Series [22] deals with T3, Myeloperoxidase (Homo sapiens, UniProt P05164).
T3 sequence (P05164 whole entry): T2 sequence (whole entry)
Described as §6.

In series [23] the target is T3, Myeloperoxidase. The series is described as follows: Irreversible inhibition of MPO in LPS-stimulated human whole blood after 4 hrs by Amplex Red/H2O2-based fluorescence plate reader analysis. An outline of the steps:
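Heparinized whole blood from healthy human volunteers, stimulated with bacterial LPS and incubated with compound for 4 h. MPO captured on anti-MPO antibody plates and washed; residual activity measured with Amplex Red and H₂O₂. IC₅₀ reported as geometric mean [90% CI].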

The target of series [24] is T3, Myeloperoxidase. Kind of series: Inhibition of peroxidase activity of MPO isolated from human polynuclear leukocytes using Amplex Red as substrate assessed as formation of resorufin after 300 secs by spectrophotometric analysis.
Series [25] concerns the target T2, Myeloperoxidase (Homo sapiens). Particulars: 0.47 to 30 uM.
For series [26] the target is unchanged. Particulars: 24 uM.
The target is the same in series [27]. Particulars: 24 uM. The source holds these as a separate data set.

As for `CCCc1cc(=O)nc(SSc2nc(=O)cc(CCC)[nH]2)[nH]1`, in series [1], the Drug metabolism result is “metabolite_detected”.
For the compound `COc1ccc(-c2cc(=O)nc3n2CCO3)c(OC)c1`, the Retention_time in [2] is given as 14.99 min.
In the case of `CCCc1cc(=O)nc(S(=O)O)[nH]1`, in [1], the Drug metabolism result is given as “metabolite_detected”.
For `COc1ccc(-c2cc(=O)nc(SC[C@H](NC(=O)CC[C@H](N)C(=O)O)C(=O)NCC(=O)O)n2CCOC(C)C)c(OC)c1`, the Retention_time in series [3] is recorded as 15.7 min.
Turning to `CCCc1cc(=O)nc(S(=O)(=O)O)[nH]1`, in [1], the Drug metabolism entry is “metabolite_detected”.
For the compound `COc1ccc(-c2cc(=O)[nH]c(=S)n2CC(=O)NCCN)c(OC)c1`, the log(ratio) in series [4] was < 0.5; in [6] it was 4.03. In addition, in series [5], the logD is -1.4. Moreover, the Papp in [7] is 1.5 ×10⁻⁶ cm/s. The compound also had a fraction unbound in series [8] of 0.9. Moreover, the figures for the CLH(app) in [9] and in [10] were < 8 µL/min/mg and < 6 µL/min, respectively. For the same compound, the clearance was determined as 38.6 mL/min/kg in series [11] and 4.1 mL/min/kg in series [12]. Also, the Vd in [13] stood at 0.59 L/kg; in [14], 0.86 L/kg. Besides, the half-life in series [15] is 48.6 min; in [16], 155 min. Moreover, the Tmax in series [17] was 45 min; in [18], 60 min. Besides, the bioavailability in series [19] amounted to 3%; in series [20], 8%.
Consider `COc1ccc(-c2cc(=O)[nH]c(=S)n2CCOC(C)C)c(OC)c1`, for which the log(ratio) in series [4] was < 0.5; in [6], 3.87. The compound further gave a logD in [5] of 2.6. Besides, the pKinact in [21] is 2.43. For the same compound, the Ki in series [22] is 0.501 µM. This compound also returned an IC50 in series [23] of 11 µM. The Retention_time in [3] was determined as 25.4 min. Further, in [7], the apparent permeability (Papp) is 26 ×10⁻⁶ cm/s. Besides, the CLH(app) in [9] turned out to be 11 µL/min/mg.
Turning to `COc1ccccc1-c1cc(=O)[nH]c(=S)[nH]1`, the log(ratio) came out at 2.86 in series [4] and 3.36 in series [6]. The logD in series [5] turned out to be 1.3. In [23], this compound yielded a 50% inhibitory concentration (IC50) of 6.2 µM.
With `CCCc1cc(=O)[nH]c(=S)[nH]1` [PROPYLTHIOURACIL], the results for the IC50 in series [24] and in [23] were 2.81 µM and 5.7 µM, respectively. In series [25], the inhibition result was “tde”. Further, the inhibition result in series [26] is “Active”. Besides, the inhibition result in [27] was “inactive”.

The record behind these values is ChEMBL document CHEMBL3632461 (J Med Chem, 2015).
